# Compound activity (PubChem BioAssay)
# M4 PAM = positive allosteric modulators of human muscarinic M4 receptor; CHO-K1 hM4/Gqi5, Fluo-8 calcium fluorescence, ACh EC20; 0% = ACh EC20, 100% = maximal ACh; activation, % at 3 µM; 360,000 compounds, 0.4% hits; AID 624126;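 active means activation above its plate's cutoff, the mean activation of sample wells plus 3 SD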
# M5 PAM = potentiates acetylcholine response at human M5 receptor. P08912. CHO-K1 hM5, Fluo-8 calcium, ACh EC20 PAM; 0% = ACh EC20, 100% = ACh EC100. activation, % at 3 µM. 360,000 compounds, 0.3% hits. AID 624038;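 active means activation above the run cutoff, the mean activation of all test compounds plus 3 SD, cut at about 18% in these data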
# Target sequence (P08912 whole entry, looked up): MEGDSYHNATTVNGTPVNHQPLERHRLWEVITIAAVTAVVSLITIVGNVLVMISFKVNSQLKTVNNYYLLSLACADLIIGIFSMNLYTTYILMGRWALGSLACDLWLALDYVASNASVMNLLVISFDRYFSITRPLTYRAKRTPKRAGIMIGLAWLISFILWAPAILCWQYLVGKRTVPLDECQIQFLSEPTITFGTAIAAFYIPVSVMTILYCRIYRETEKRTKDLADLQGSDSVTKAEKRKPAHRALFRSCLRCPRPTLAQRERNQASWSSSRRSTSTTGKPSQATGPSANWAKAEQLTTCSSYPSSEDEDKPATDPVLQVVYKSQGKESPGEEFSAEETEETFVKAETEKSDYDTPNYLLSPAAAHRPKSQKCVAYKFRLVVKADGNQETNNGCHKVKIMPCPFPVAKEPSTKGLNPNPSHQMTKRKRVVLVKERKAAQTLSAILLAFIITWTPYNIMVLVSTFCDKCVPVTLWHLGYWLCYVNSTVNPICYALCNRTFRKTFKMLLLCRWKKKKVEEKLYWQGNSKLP
#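 system = human M5 receptor in CHO-K1 cells | reagent = EC20 acetylcholine as agonist stimulus | compound dosing = single-point, 3 µM nominal | incubation = Fluo-8 loading 80 min at 37 °C plus 30 min room temperature | detection = Fluo-8 calcium dye fluorescence, kinetic read | benchmarks = low control EC20 acetylcholine (0%), high control EC100 acetylcholine (100%)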
# M4 ag = agonists of human muscarinic M4 receptor (CHRM4); P08173; CHO-K1 hM4/Gqi5, Fluo-8 calcium fluorescence; vehicle 0%, full acetylcholine response 100%; activation, % at 3 µM; 360,000 compounds, 0.14% hits;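 active means activation above the run mean over all test wells plus 3 SD, cut at about 32% in these data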;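 further: peak over basal fluorescence ratio per well then scaled between controls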
# CHRM5 agonist = CHRM5 agonism in calcium assay. P08912. CHO-K1 hM5 cells, Fluo-8 calcium fluorescence; 0% DMSO wells, 100% maximal acetylcholine response. activation, % at 3 µM. 360,000 compounds, 0.19% hits. AID 624037;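 active means activation above the run's mean over test compounds plus 3 SD, cut at about 23% in these data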;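 further: signal is peak over basal fluorescence ratio across the kinetic read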
# M5 antag = antagonists of human muscarinic M5 receptor (CHRM5). P08912. CHO-hM5 cells, Fluo-8 calcium fluorescence, ACh EC80. inhibition, % at 3 µM. 360,000 compounds, 0.59% hits;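 active means inhibition above a per-plate cutoff, the mean of that plate's test compounds plus 3 SD, cut at about 27% in these data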
# M4 antag = blocks acetylcholine activation of human M4 receptor; 360,000 compounds, 0.73% hits; CHO-hM4 cells, ACh EC80, Fluo-8 calcium fluorescence; AID 624125; inhibition, % at 3 µM;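 active means inhibition above its plate's cutoff, the mean inhibition of sample wells plus 3 SD, cut at about 27% in these data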
# A number is an active result; i = inactive. Compounds with a hit are over-represented: about 1.9% of the library has one in this group of screens.
SMILES,M4 PAM,M5 PAM,M4 ag,CHRM5 agonist,M5 antag,M4 antag
CC(C)(C)OC(=O)N1CCN(C(c2ccnc3ccccc23)c2nnnn2-c2ccc3c(c2)OCCO3)CC1 (stereo unspecified),i,i,i,i,i,i
CC(NC(=O)/C=C/c1ccccc1)c1ccccc1 (stereo unspecified),i,i,i,31,i,i
CC(C)Cc1nn2c(N)c(/C=C3\C=Nc4ccccc43)c(=O)nc2s1,i,i,i,i,32,i
Nc1nnc(SCC(=O)NNC(=O)c2ccccc2)s1,i,i,i,i,i,i
CC(O)CC(=O)OC[C@]12CC[C@H]3[C@@](C)(CC[C@H]4C(C)(C)CCC[C@]34C)[C@@H]1CC(C1=CC(=O)OC1O)O2 (stereo partly specified),i,i,i,i,i,64
CC(C)(C)OC1NS(=O)(=O)OCC1NCOC(Cl)(Cl)Cl (stereo unspecified),i,i,i,i,i,i
C=CCN(CC=C)S(=O)(=O)c1ccc(C(=O)Nc2nnc(CSC)o2)cc1,i,i,i,i,i,i
Cn1c(=O)n(C)c2cc(NC(=O)CCc3ccccc3)c(Br)cc21,i,i,i,i,i,i
CCN(Cc1ccncc1)C(=S)Nc1ccccc1,i,i,i,i,i,i
Cc1ccc(-n2c(SCC(N)=O)nc(O)cc2=O)cc1,i,i,i,i,i,i
Cc1cc(N2C(=O)C(=O)/C(=C(/O)c3ccc(F)cc3)C2c2ccc(F)cc2)no1 (stereo unspecified),i,21,i,i,i,i
N#CC(C#N)=C(Nc1ccc(F)cc1)SCc1cccc(Br)c1,i,i,i,i,32,i
O=C(O)CP(=O)(c1ccccc1)c1ccccc1,21.9,i,i,i,i,i
CNC[C@H](Cc1ccccc1)NC[C@@H](Cc1cccc2ccccc12)NCCc1ccc(C)cc1,i,i,i,i,i,38
Oc1c(Cl)cc(Cl)cc1CNc1ccccn1,i,i,i,i,i,i
CCCN(CC#CC(O)(c1ccccc1)c1cccnc1)CCC (stereo unspecified),i,i,i,i,i,i
Cc1ccc(CNC(=O)C(NS(=O)(=O)c2cccc3nsnc23)C(C)C)cc1 (stereo unspecified),i,i,i,i,30,i
COc1ccc(N2CC(C)(C)[C@H](CC(=O)Nc3ccccc3)C2=O)cc1,i,i,i,i,i,i
O=C(CN1CCN(CCOCCO)CC1)N1c2ccccc2Sc2ccc(Cl)cc21,i,i,i,i,i,34
CCOc1ccc(NC(=O)Cn2nc(C(N)=O)c3ccccc3c2=O)cc1S(=O)(=O)N1CCCC1,23,i,i,i,i,i
CCOc1ccccc1-n1c(N)c(C(N)=O)sc1=S,i,22.1,i,i,i,i
CC(C)(C)c1ccccc1OCCN1CCCC1,i,i,i,i,i,32
O=C(CC1C(=O)NCCN1Cc1cccc(F)c1)NCCCN1CCCC1=O (stereo unspecified),i,i,i,i,i,i
Cc1csc(C(C)N(C)C(=O)c2ccc(OC3CCN(Cc4ccccn4)CC3)cc2)n1 (stereo unspecified),i,i,i,i,i,i
Cc1ccc2c(c1)C(=O)N1[C@H]3c4ccccc4OC[C@@H]3[C@H](c3ccccc3)[C@]1(C)C(=O)N2,i,i,i,i,i,52.7
SMILES,M4 PAM,M5 PAM,M4 ag,CHRM5 agonist,M5 antag,M4 antag
Cc1cccc(NC(=O)N2CCCC(CNC(=O)c3ccccc3Cl)C2)c1C (stereo unspecified),i,i,i,i,i,i
COc1cc(C2CC(=O)Nc3ccccc3S2)cc(OC)c1OC (stereo unspecified),i,i,i,i,i,35
O=C(NCc1nnc(SC/C=C/c2ccccc2)o1)c1ccco1,i,i,i,i,i,i
C=CCN(C(=O)CSc1nc2ccsc2c(=O)n1Cc1ccc(C(=O)O)cc1)c1ccccc1,i,i,i,i,i,i
CCOCCCNc1ncnc2c1[nH]c1ccccc12,i,i,i,i,i,i
O=C(O)c1ccc(Cl)c(S(=O)(=O)N(Cc2ccccc2)c2ccccc2)c1,i,i,i,i,i,i
Cc1ccc(-c2nn(CCC(=O)O)cc2/C=C\C(=O)c2ccc(Br)cc2)cc1,19,23,i,i,i,i
Nc1[nH]nc2nc(N3CCCC3)nc(-c3ccccc3)c12,i,25.2,i,i,i,i
Cc1c(C=NNC(=O)c2ccc(Br)cc2)c2ccccn2c1C(=O)c1ccncc1,i,i,i,i,i,i
COc1cccc(NC(=O)CSCC(=O)Nc2ccccc2)c1,i,i,i,i,i,i
Cc1ccc(S(=O)(=O)CCc2nc3ccccc3[nH]2)cc1,i,i,i,i,i,i
OC1(C#CCN2CCCC2)c2ccccc2-c2ccccc21,i,i,i,i,51,47
Cc1cccc(Nc2ccc([N+](=O)[O-])cn2)c1,i,i,i,i,i,i
Cc1ccc(C)n1-c1ccc(C(=O)NN)cc1,i,21,i,i,i,i
COc1ccc(C2NCCc3c2[nH]c2ccccc32)cc1CSc1nc2ccccc2s1 (stereo unspecified),i,i,i,i,i,31.7
C[C@@H]1CC=C[C@H]2[C@H]1C(=O)N(Cc1ccccc1)[C@H]2c1ccc2ccccc2c1,i,i,i,i,i,i
COc1ccc(C/C(C)=N/NC(=O)c2ccc(Cl)cc2)cc1,i,i,i,i,i,i
Cc1cccc(C)c1NC(=O)C1(C)CN(S(C)(=O)=O)CC(=O)N1CCOc1ccccc1 (stereo unspecified),i,i,i,i,i,i
COc1ccc(Cc2nnc(NC(=O)CSc3ccccc3)s2)cc1,i,i,i,i,i,i
CCN1/C(=c2/s/c(=C3/C(=O)N(c4ccccc4)N=C3C)n(CC)c2=O)C=Cc2ccccc21,i,i,i,i,i,i
CC(CCc1ccc(O)cc1)NCCC(c1ccccc1)c1ccccc1 (stereo unspecified),i,i,33,i,i,32
Cc1ccc(C)c(N2CCN(CCCNC(=O)Cn3cc4c(n3)CCCCC4)CC2)c1,i,i,i,i,i,100
COc1ccc(CCn2c(=O)[nH]c3cc(C(=O)NCCN4CCOCC4)ccc3c2=O)cc1OC,29,i,i,i,i,i
